Published values collected from several papers.
Compare with care: the assays were run in different laboratories.
Target: Serine/threonine-protein kinase TBK1 (TBK1, Homo sapiens, UniProt Q9UHD2)
Effect on: enzyme activity
Action: inhibitor
Sequence (Q9UHD2 1-729, as in one of the studies): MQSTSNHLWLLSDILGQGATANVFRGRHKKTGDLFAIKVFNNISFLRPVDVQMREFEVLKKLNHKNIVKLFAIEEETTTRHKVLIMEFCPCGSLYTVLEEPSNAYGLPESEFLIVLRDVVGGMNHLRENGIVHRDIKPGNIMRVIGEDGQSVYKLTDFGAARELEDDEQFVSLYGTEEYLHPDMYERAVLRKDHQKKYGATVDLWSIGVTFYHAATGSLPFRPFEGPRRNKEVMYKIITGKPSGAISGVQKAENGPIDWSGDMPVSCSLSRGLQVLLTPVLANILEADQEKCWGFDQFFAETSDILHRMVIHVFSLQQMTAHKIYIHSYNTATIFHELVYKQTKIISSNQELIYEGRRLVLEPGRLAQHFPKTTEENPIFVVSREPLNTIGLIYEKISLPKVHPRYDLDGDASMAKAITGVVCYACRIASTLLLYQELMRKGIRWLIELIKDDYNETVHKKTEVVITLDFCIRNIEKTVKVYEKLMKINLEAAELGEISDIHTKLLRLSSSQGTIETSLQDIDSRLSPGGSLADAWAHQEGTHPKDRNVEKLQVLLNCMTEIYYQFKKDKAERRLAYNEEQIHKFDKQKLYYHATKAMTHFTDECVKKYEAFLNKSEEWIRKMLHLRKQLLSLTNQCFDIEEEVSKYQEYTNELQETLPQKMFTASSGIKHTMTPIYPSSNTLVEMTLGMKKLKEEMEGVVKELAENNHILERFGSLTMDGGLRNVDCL

Structure (SMILES)	technique	concentration	remaining activity [%]
CC(C)(C)c1nc(-c2cccc(NS(=O)(=O)c3c(F)cccc3F)c2F)c(-c2ccnc(N)n2)s1	radiometric	1 µM	88
COc1cc(Nc2cnc(C#N)c(O[C@H](C)CN(C)C)n2)ncc1-c1cnn(C)c1	radiometric	10 µM	55
O=C(Nc1cnn(-c2csc(C(=O)NC3COC3)c2)c1)Nc1ccccc1Cl	–	5 µM	102
Cc1nn(CC(F)(F)F)cc1Nc1ncc(Br)c(NCc2ccc(S(N)(=O)=O)cc2)n1	radiometric	1 µM	5
Cc1cnc(NC2CCOCC2)nc1-n1cnc(C(=O)NC(CN)c2cc(F)cc(Cl)c2)c1 (stereo not shown)	radiometric	1 µM	61
Nc1nc(Nc2ccccc2)sc1C(=O)c1c(F)cccc1F	–	10 µM	92
FC(F)c1nc2ccccc2n1-c1nc(N2CCOCC2)nc(N2CCOCC2)n1	–	10 µM	102
Cc1sc(C(=O)NC2COC2)cc1-n1cc(NC(=O)Nc2c(F)cccc2Cl)cn1	–	10 µM	97.8
NS(=O)(=O)c1ccc(CNc2nc(Nc3cccc(CN4CCOCC4)c3)ncc2Br)cc1	radiometric	1 µM	4
CCN(CC)c1ccc(C2=NNC(=O)CC2C)cc1[N+](=O)[O-] (stereo not shown)	–	10 µM	104
Oc1cccc(-c2nc(N3CCOCC3)c3oc4ncccc4c3n2)c1	–	10 µM	91
Cc1nn(CC(F)(F)F)cc1Nc1nccc(NCc2ccc(S(N)(=O)=O)cc2)n1	radiometric	1 µM	49
CC(C)(C)C(=O)c1sc(NC2CCCCC2)nc1N	–	10 µM	95
